Measurements reported in ChEMBL document CHEMBL1129750, “Bicyclic N-hydroxyurea inhibitors of 5-lipoxygenase: pharmacodynamic, pharmacokinetic, and in vitro metabolic studies characterizing N-hydroxy-N-(2,3-dihydro-6-(phenylmethoxy)-3-benzofuranyl)urea” (J Med Chem, 1996).
Values belong to the compound of their own block, whether it stands above or below them. The source made the active and inactive calls. The calls are words filed in the database; no cut-off is given here.

Legend:
Mus musculus [1] = species on record: Mus musculus; assay: Glucuronidation rates in mouse liver microsomes; not detected; assay type: functional
In short: (§1)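 Liver microsomes (fresh male CD-1 mouse >10 weeks, or frozen human donor) at 0.25–1.0 mg/mL protein. Incubated with 2.5 mM substrate, 15 mM [14C]UDP-glucuronic acid, 10 mM MgCl2 and 2% BSA in 100 mM sodium phosphate pH 7.4, at 37 °C for 1–4 h. Stopped with 20% acetonitrile; glucuronide quantified by HPLC. Mean of duplicates.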

Homo sapiens = species on record: Homo sapiens; assay: Glucuronidation rates in human liver microsomes; assay type: functional; in short: as §1
Mus musculus [2] = species on record: Mus musculus; assay: Compound was tested to inhibit Leukotriene formation in A-23187-stimulated mouse whole blood using […] ex vivo, activity expressed as percent of control; NS=No Stastistical Significance; assay type: functional, organism-based
[3] = target: T1, Polyunsaturated fatty acid 5-lipoxygenase (Rattus norvegicus, UniProt P12527); assay: Inhibitory activity against rat 5-lipoxygenase by using continuous oxygen consumption assay.
T1 sequence (P12527 whole entry): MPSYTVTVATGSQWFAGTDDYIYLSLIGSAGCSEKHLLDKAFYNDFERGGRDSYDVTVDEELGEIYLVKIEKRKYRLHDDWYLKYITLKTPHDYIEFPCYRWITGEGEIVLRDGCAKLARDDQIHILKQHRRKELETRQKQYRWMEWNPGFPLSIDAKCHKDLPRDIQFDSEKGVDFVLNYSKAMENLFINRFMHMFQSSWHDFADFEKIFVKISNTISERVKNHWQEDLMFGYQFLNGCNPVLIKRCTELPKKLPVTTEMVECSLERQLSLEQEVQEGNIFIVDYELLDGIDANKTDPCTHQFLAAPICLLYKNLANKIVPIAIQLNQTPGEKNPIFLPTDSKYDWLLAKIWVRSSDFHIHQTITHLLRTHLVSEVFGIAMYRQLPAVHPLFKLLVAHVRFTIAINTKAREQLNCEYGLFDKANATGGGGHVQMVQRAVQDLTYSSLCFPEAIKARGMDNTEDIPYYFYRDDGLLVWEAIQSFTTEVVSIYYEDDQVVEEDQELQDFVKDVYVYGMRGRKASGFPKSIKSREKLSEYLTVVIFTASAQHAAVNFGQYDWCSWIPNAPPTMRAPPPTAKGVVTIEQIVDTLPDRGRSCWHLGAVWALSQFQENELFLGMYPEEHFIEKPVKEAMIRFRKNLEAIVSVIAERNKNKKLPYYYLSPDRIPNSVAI
In short: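 Semipurified cytosolic 5-LO from rat basophilic leukemia (RBL-1) cells; continuous oxygen-electrode assay of oxygen consumption; IC50.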

[4] = target: T2, Polyunsaturated fatty acid 5-lipoxygenase (Mus musculus) (UniProt P48999); assay: Inhibition of leukotriene formation in A-23187-stimulated mouse whole blood using […] ex vivo, activity expressed as percent of control.; assay type: functional, tissue-based; parameters: scale not given: the % may be the effect or the level left
T2 sequence (whole entry): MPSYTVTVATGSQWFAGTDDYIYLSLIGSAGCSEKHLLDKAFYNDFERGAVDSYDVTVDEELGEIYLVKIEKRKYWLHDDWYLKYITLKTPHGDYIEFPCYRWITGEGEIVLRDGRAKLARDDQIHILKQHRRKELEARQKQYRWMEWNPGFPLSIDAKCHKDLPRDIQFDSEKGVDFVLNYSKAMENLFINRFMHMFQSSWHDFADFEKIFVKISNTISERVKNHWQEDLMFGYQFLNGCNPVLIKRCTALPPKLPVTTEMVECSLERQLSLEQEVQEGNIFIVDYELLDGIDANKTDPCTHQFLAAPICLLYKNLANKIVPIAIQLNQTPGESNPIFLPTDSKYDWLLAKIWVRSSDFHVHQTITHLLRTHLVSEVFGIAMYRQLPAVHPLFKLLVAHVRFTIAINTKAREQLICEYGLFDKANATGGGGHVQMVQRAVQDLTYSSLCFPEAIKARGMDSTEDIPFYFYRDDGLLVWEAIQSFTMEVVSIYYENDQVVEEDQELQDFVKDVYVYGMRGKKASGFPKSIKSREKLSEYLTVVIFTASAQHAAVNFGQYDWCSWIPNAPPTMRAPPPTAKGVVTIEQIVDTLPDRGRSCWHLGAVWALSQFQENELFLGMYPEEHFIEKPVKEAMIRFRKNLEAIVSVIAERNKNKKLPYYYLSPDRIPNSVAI

Mus musculus [5] = assay: Percentage inhibition of LTB4 after 6 hr at dose 10 mg/kg in mouse; assay type: functional
Mus musculus [6] = assay: Maximum inhibition of LTB4 at dose 10 mg/kg in mouse; assay type: functional
Mus musculus [7] = species on record: Mus musculus; assay: Compound was tested to inhibit Leukotriene formation in A-23187-stimulated mouse whole blood using […] ex vivo; assay type: functional; conditions: Mus musculus, Blood; read-out: ED50
Mus musculus [8] = assay: Compound was administered intravenously in mouse to evaluate half life; ID= Iinsufficient data to calculate parameter.; assay type: ADME, organism-based; conditions: in vivo, iv
In short: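 Male CD-1 mice given 0.5 mg/kg IV by lateral tail vein over 5–10 s, in ethanol/propylene glycol 30:70 v/v; N = 3 per time point with terminal sampling under ether. Plasma HPLC, LOQ 0.05 μg/mL. Mean concentration per time point before noncompartmental analysis. Half-life from slope of log-concentration profile; CLp = dose/AUC.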

[9] = Compound was administered intravenously in monkey to evaluate plasma clearance values; assay type: ADME, organism-based; conditions: simiiformes, in vivo, iv
In short: (§2)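 IV infusion over 15 min via saphenous (monkey) or cephalic (dog) vein catheter, 1–1.4 mg/kg in 7.5% (w/v) aqueous (2-hydroxypropyl)-β-cyclodextrin; male cynomolgus monkeys and beagle dogs, N = 3. Chilled plasma analysed by HPLC. Noncompartmental parameters were estimated per animal and then averaged. CLp = dose/AUC, with AUC by linear/log-linear trapezoidal rule.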

Canis familiaris = assay: Compound was administered intravenously in dog to evaluate plasma clearance values; assay type: ADME, organism-based, Canis lupus familiaris; conditions: in vivo, iv; in short: as §2
Mus musculus [10] = assay: Percentage inhibition of LTB4 after 6 hr at dose 2 mg/kg in mouse; assay type: functional
Mus musculus [11] = species on record: Mus musculus; assay: Glucuronidation rates in mouse liver microsomes; assay type: functional; in short: as §1
Mus musculus [12] = species on record: Mus musculus; assay: Inhibition of Leukotriene formation in mouse adoptive peritoneal anaphylaxis assay ex vivo; assay type: functional; conditions: Mus musculus
Mus musculus [13] = assay: Maximum inhibition of LTB4 at dose 2 mg/kg in mouse; assay type: functional
Mus musculus [14] = assay: Compound was tested to inhibit Leukotriene formation in mouse sensitized with 1BD8 cells after 7 hr of compound administration, activity expressed as percent of control; assay type: functional; parameters: concentration or dose not given beside the values
Mus musculus [15] = assay: Percentage inhibition of LTB4 after 6 hr at dose 3 mg/kg in mouse; NS=No Stastistical Significance; assay type: functional, organism-based; parameters: dose 3 mg/kg
Mus musculus [16] = assay: Maximum inhibition of LTB4 at dose 3 mg/kg in mouse; assay type: functional

SMILES: NC(=O)N(O)C1COc2cc(OCc3ccccc3)ccc21 (single isomer, unassigned; (+))
- Rate of formation (Mus musculus [1]): inactive
- Rate of formation (nM (mg of protein)-1) (Homo sapiens): 2.5

SMILES: CCc1ccc2c(c1)cc1n2CCC1N(O)C(N)=O (stereo not given)
- Activity (Mus musculus [2]): inactive

SMILES: NC(=O)N(O)C1CCCc2cc(CCc3ccccc3)ccc21 (stereo not given)
- Activity (Mus musculus [2]): inactive
- IC50 [3]: 600 nM

SMILES: NC(=O)N(O)C1CCn2c1cc1ccccc12 (stereo not given)
- Activity [4]: -74%
- IC50 [3]: 10000 nM

SMILES: NC(=O)N(O)C1CCCc2cc(OCc3ccccc3)ccc21 (single isomer, unassigned; (+))
- Activity [4]: 28%

SMILES: NC(=O)N(O)C1COc2cc(OCc3ccccc3)ccc21 (stereo in doubt; 1a)
- Activity [4]: -100%

SMILES: NC(=O)N(O)C1COc2cc(OCc3ccccc3)ccc21 (single isomer, unassigned; (-)) [listing 1 of 2 here]
- T1/2 (Mus musculus [8]): Insufficient data
- Clp [9]: 10.3 mL/min
- Clp (Canis familiaris): 10.9 mL/min

SMILES: NC(=O)N(O)C1CCCc2c(Oc3ccccc3)cccc21 (stereo not given)
- Activity [4]: -57%
- IC50 [3]: 840 nM

SMILES: NC(=O)N(O)C1CCCc2cc(OCc3ccccc3)ccc21 (single isomer, unassigned; (-))
- IC50 [3]: 1300 nM

SMILES: COc1ccc2c(c1)CCCC2N(O)C(N)=O (stereo not given)
- Activity (Mus musculus [2]): inactive
- IC50 [3]: 48000 nM

SMILES: NC(=O)N(O)C1CCc2cc(OCc3ccccc3)ccc21 (stereo in doubt; (-)2a)
- IC50 [3]: 620 nM

SMILES: NC(=O)N(O)C1COc2cc(OCc3ccccc3)ccc21 (single isomer, unassigned; (-)) [listing 2 of 2 here]
- Rate of formation (nM (mg of protein)-1) (Homo sapiens): 60.3
- Rate of formation (nM (mg of protein)-1) (Mus musculus [11]): 5.9

SMILES: COc1ccc(COc2ccc3c(c2)CCC3N(O)C(N)=O)cc1 (stereo not given)
- Activity (Mus musculus [2]): inactive
- IC50 [3]: 1400 nM

Further lines, with some results ahead:

- Activity [4]: -88%
- IC50 [3]: 850 nM
SMILES: NC(=O)N(O)C1CCc2cc(Oc3ccccc3)ccc21 (stereo not given)
- inhibition in vivo at 10 mg/kg (Mus musculus [5]): 57%
- Max inhibition (Mus musculus [6]): 88
- ED50 (Mus musculus [7]): 6.4 mg/kg

- IC50 [3]: 1700 nM
SMILES: Cc1c2n(c3ccc(C(C)C)cc13)CCC2N(O)C(N)=O (stereo not given)
- Activity (Mus musculus [2]): inactive

- Activity [4]: -85%
SMILES: NC(=O)N(O)C1CCc2cc(OCc3ccccc3)ccc21 (stereo in doubt; 2a)

- IC50 [3]: 5600 nM
SMILES: NC(=O)N(O)C1CCc2cccc(Oc3ccccc3)c21 (stereo not given)

- Activity [4]: -78%
SMILES: CC(c1cc2ccccc2s1)N(O)C(N)=O (stereo not given) [ZILEUTON]
- inhibition in vivo at 2 mg/kg (Mus musculus [10]): 40%
- Rate of formation (nM (mg of protein)-1) (Homo sapiens): 6.8
- Rate of formation (nM (mg of protein)-1) (Mus musculus [11]): 0.7
- ED50 (Mus musculus [12]): 1 mg/kg
- Max inhibition (Mus musculus [13]): 70
- Activity (Mus musculus [14]): -10%
- ED50 (Mus musculus [7]): 1 mg/kg

- IC50 [3]: 880 nM
SMILES: NC(=O)N(O)C1CCc2cc(OCc3ccccc3)ccc21 (single isomer, unassigned; (+))

- Activity [4]: -64%
- IC50 [3]: 3500 nM
SMILES: NC(=O)N(O)C1COc2ccc(Oc3ccccc3)cc21 (stereo not given)
- inhibition (Mus musculus [15]): inactive
- Max inhibition (Mus musculus [16]): 67
- ED50 (Mus musculus [7]): 1.9 mg/kg

- Activity [4]: -81%
- IC50 [3]: 500 nM
SMILES: COc1ccc(COc2ccc3c(c2)CCCC3N(O)C(N)=O)cc1 (stereo not given)
- ED50 (Mus musculus [12]): 4.8 mg/kg
- Activity (Mus musculus [14]): -13%
- ED50 (Mus musculus [7]): 4.8 mg/kg
